The source made the active and inactive calls.
Key:
[1] = molecular target: T1, Mitogen-activated protein kinase kinase kinase 14 (Homo sapiens, UniProt Q99558); assay: Binding affinity to biotinylated N-terminal 6His-tagged/TEV cleavage site-fused human NIK in presence of AMP-PNP by SPR analysis
Procedure, shortened: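 Dose–response SPR used biotinylated NIK in the presence of saturating AMP-PNP. Kd came from the fitted binding curve, reported as mean ± SEM of two determinations.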
Target sequence in this assay (Q99558 whole entry, the tested form may be a part): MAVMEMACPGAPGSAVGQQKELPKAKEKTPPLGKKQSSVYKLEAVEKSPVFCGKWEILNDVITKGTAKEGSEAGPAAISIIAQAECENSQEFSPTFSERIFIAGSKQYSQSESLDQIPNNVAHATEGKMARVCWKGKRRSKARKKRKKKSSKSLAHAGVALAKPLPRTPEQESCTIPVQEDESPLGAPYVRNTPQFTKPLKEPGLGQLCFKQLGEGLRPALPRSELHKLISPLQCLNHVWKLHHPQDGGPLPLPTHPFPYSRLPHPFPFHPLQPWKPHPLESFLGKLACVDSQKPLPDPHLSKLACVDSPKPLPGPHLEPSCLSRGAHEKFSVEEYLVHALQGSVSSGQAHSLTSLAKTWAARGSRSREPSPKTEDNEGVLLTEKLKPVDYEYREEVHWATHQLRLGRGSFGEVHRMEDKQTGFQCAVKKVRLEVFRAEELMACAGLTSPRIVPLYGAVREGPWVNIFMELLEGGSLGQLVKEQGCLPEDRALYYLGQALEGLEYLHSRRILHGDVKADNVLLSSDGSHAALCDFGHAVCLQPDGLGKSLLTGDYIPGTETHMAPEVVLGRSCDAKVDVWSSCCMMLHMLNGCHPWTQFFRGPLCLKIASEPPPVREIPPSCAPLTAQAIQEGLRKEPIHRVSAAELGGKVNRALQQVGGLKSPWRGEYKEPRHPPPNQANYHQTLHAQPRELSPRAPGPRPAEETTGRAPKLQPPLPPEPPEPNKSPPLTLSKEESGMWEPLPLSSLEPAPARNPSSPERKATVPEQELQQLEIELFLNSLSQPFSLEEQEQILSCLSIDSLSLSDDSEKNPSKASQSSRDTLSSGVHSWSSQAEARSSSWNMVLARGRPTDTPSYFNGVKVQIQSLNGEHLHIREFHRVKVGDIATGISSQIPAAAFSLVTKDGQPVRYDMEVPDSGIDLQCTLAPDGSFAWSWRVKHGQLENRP

[2] = molecular target: T1, Mitogen-activated protein kinase kinase kinase 14; assay: Binding affinity to biotinylated N-terminal 6His-tagged/TEV cleavage site-fused human NIK by SPR analysis
Procedure, shortened: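 Biotinylated NIK was probed by SPR with no nucleotide added, in dose–response format. Responses were plotted as a binding curve to give Kd, reported as mean ± SEM of two determinations.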
Target sequence in this assay (Q99558 whole entry, the tested form may be a part): as above

[3] = molecular target: T1, Mitogen-activated protein kinase kinase kinase 14; assay: Binding affinity to N-terminal 6His-tagged/TEV cleavage site-fused human NIK assessed as attenuation of spectral signal at 100 uM by 1H-CPMG-NMR analysis relative to control
Target sequence in this assay (Q99558 whole entry, looked up, the tested form may be a part): as the sequence (Q99558 whole entry, the tested form may be a part) above

[4] = Aggregation property of the compound in sodium phosphate buffer at pH 7.4 by 1H-NMR spectra analysis; format: physicochemical
[5] = molecular target: T1, Mitogen-activated protein kinase kinase kinase 14; assay: Binding affinity to N-terminal 6His-tagged/TEV cleavage site-fused human NIK assessed as attenuation of spectral signal at 100 uM in presence of AMP-PNP by 1H-CPMG-NMR analysis relative to control
Target sequence in this assay (Q99558 whole entry, looked up, the tested form may be a part): as the sequence (Q99558 whole entry, the tested form may be a part) above

[6] = Redox activity of the compound in HEPES/NaCl at pH 7.5 measured after 60 mins in presence of DTT by resazurin reagent based assay; format: physicochemical; conditions: pH 7.5, 1 h
Procedure, shortened: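 A plate-based redox assay screened for redox activity as a source of false positives. NSC 663284, a known redox-active molecule, served as the positive control.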

[7] = molecular target: T1, Mitogen-activated protein kinase kinase kinase 14; assay: Binding affinity to biotinylated N-terminal 6His-tagged/TEV cleavage site-fused human NIK at <500 uM by SPR analysis
Procedure, shortened: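 Biotinylated NIK used as the SPR surface. Each fragment was run at five concentrations, and the responses were fitted to a binding curve to estimate affinity. A 500 µM affinity cut-off was applied.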
Target sequence in this assay (Q99558 whole entry, looked up, the tested form may be a part): as the sequence (Q99558 whole entry, the tested form may be a part) above

[8] = Aqueous solubility of the compound in K2HPO4 in D2O with 5% DMSO-d6 at pH 7.4 by qNMR spectra analysis; format: physicochemical; conditions: K2HPO4 buffer in D2O with 5% DMSO-d6, pH 7.4

Row | Kd [1] | Kd [2] | Structure (SMILES) | other results
1 | 717 µM | 367 µM | Cc1cc(Cl)cc2c1C(O)(c1ccccc1)CCO2 (stereo not given) | –
2 | 131 µM | 134 µM | Cc1cccc2c1C(O)CCO2 (stereo not given) | –
3 | 214 µM | 130 µM | OC1CCOc2cc(Cl)ccc21 (stereo not given) | Activity [3]: > 50%; Activity [4]: Not Active; Activity [5]: > 50%; Activity [6]: Not Active; Activity [7]: Active; solubility [8]: ≥ 5 mM
4 | 369 µM | 572 µM | OC1(c2ccccc2)CCOc2cc(Cl)ccc21 (stereo not given) | –
5 | 583 µM | 206 µM | CCC1(O)CCOc2cc(Cl)ccc21 (stereo not given) | –
6 | 143 µM | 150 µM | COc1cc(Cl)cc(C)c1C(C)(O)C1CC1 (stereo not given) | –
7 | > 1000 µM | > 1000 µM | Cc1ccc2c(c1)C(O)CCO2 (stereo not given) | –
8 | 290 µM | 40.4 µM | OC1(C2CC2)CCOc2cc(Cl)ccc21 (stereo not given) | –
9 | > 1000 µM | > 1000 µM | Cc1ccc2c(c1)OCCC2O (stereo not given) | –
10 | > 1000 µM | > 1000 µM | COC1CCOc2cc(Cl)ccc21 (stereo not given) | –
11 | > 1000 µM | > 1000 µM | CC1(O)CCOc2cc(Cl)ccc21 (stereo not given) | –
12 | > 1000 µM | > 1000 µM | Cc1cccc2c1OCCC2O (stereo not given) | –

Reference: ChEMBL document CHEMBL5370689, “Development of Allosteric NIK Ligands from Fragment-Based NMR Screening” (ACS Med Chem Lett, 2023)
